# Assays:
# [1] = target: organic anion transporting polypeptide (OATP) 1B1; conditions: read-out: Ki for OATP1B1; in vitro; ref data on file; cited from earlier work
# [2] = tested on: breast cancer resistant protein (BCRP); experiment: In vitro inhibition of transporter BCRP by capmatinib; assay type: in vitro ADME; conditions: 400 mg twice daily
# p‐glycoprotein (P‐gp) = conditions: in vitro, cited from earlier work
# [3] = cited from earlier work
# [4] = Capmatinib plasma concentrations in DDI and post‐DDI phase; assay type: in vivo, human; conditions: 400 mg twice daily
# Safety assessments = assay type: in vivo, human
# [5] = Estimated maximum luminal concentration in the gut; parameters: species or system human; conditions: therapeutic dose 400 mg twice daily; dose/250 mL
# OATP1B3 = conditions: read-out: Ki for OATP1B3; in vitro; ref data on file; cited from earlier work
# [6] = tested on: breast cancer resistant protein (BCRP); conditions: in vitro, cited from earlier work
# [7] = tested on: MET‐dysregulated advanced solid tumours; experiment: Antitumour activity by Investigator's assessment per RECIST 1.1; assay type: in vivo, human
# In short: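 Adults (≥18 years) with refractory MET-dysregulated advanced solid tumours (amplification with gene copy number ≥4 by FISH or qPCR, IHC intensity +3 in ≥50% of tumour cells, or exon 14 deletion mutation). Test compound given orally at 400 mg twice daily, then continued on 21-day cycles. Investigator-read CT every 6 weeks. Patients stopping for other reasons were followed until progression, new therapy or death.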
# [8] = one of the capmatinib studies; ref data on file; cited from earlier work
# [9] = Clinical DDI study: plasma pharmacokinetics of probe drugs; conditions: for AUC(0-inf): AUCinf; for AUC(0-t): AUClast; for half-life: T1/2, geo‐mean (geo‐CV%)
# [10] = regardless of study drug relationship
# [11] = human, in vivo, adjusted geo‐mean, probe drug + capmatinib, linear mixed effects model
# [12] = human, in vivo, adjusted geo‐mean, probe drug alone, linear mixed effects model
# [13] = human, in vivo, geo‐mean (geo‐CV%), probe drug alone, Day 1, plasma
smiles,measurement,setting,value
CNC(=O)c1ccc(-c2cnc3ncc(Cc4ccc5ncccc5c4)n3n2)cc1F [capmatinib],Ki,[1],5.1 µM
same,maximum luminal gut concentration relative to Ki for BCRP,[2],> 300 fold
same,IC50,p‐glycoprotein (P‐gp); read-out: IC50 for inhibition of P‐gp,12 µM
same,Ki,"p‐glycoprotein (P‐gp); read-out: Ki for P‐gp, ref data on file",12 µM
same,steady state expected to be reached by,[3]; consecutive twice daily dosing,≤ 3 days
same,time to maximum plasma concentration (Tmax),[3]; oral administration,1 to 2 h
same,geometric mean predose concentration,[4]; Cycle 2 Day 1 (post‐DDI phase),529 ng/mL
same,geometric mean predose concentration,[4]; Day 22 (DDI phase),407 ng/mL
same,concentration at 2 h,"[4]; human, oral",3960 ng/mL
same,patients with AEs leading to study drug discontinuation,Safety assessments; all events grade 3/4,9.4%
same,patients with treatment‐related AEs,Safety assessments; all grades,78.1%
same,"treatment‐related asthenia, patients",Safety assessments; all grades,18.8%
same,"treatment‐related dyspepsia, patients",Safety assessments; all grades,15.6%
same,"treatment‐related nausea, patients",Safety assessments; all grades,34.4%
same,"treatment‐related peripheral oedema, patients",Safety assessments; all grades,12.5%
same,"treatment‐related vomiting, patients",Safety assessments; all grades,34.4%
same,"nausea leading to dose adjustment or dose interruption, patients",Safety assessments; both Grade ≤2,6.3%
same,alterations in the electrocardiograph,Safety assessments; in vivo,No clinically relevant alterations
same,on‐treatment deaths,Safety assessments; in vivo,18.8%
same,on‐treatment deaths due to AE (respiratory tract infection),Safety assessments; in vivo,3.1%
same,on‐treatment deaths due to AEs with disease progression as contributing reason,Safety assessments; in vivo,9.4%
same,on‐treatment deaths due to disease progression,Safety assessments; in vivo,6.3%
same,"other treatment‐related SAEs: anaemia, abdominal pain and malaise, each",Safety assessments; in vivo,1 patient
same,patients who died during the study,Safety assessments; in vivo,25.0%
same,patients with AEs requiring dose adjustment or study drug interruption,Safety assessments; in vivo,40.6%
same,patients with treatment‐related Grade 3/4 AEs,Safety assessments; in vivo,25.0%
same,patients with treatment‐related SAEs,Safety assessments; in vivo,12.5%
same,"treatment‐related Grade 3/4 vomiting, patients",Safety assessments; in vivo,6.3%
same,"treatment‐related SAE vomiting, patients",Safety assessments; in vivo,9.4%
same,"Abdominal pain upper, Grade 3/4",Safety assessments; [10],0 n (%)
same,"Abdominal pain upper, all grades",Safety assessments; [10],4 (12.5) n (%)
same,"Abdominal pain, Grade 3/4",Safety assessments; [10],1 (3.1) n (%)
same,"Abdominal pain, all grades",Safety assessments; [10],3 (9.4) n (%)
same,"Anaemia, Grade 3/4",Safety assessments; [10],3 (9.4) n (%)
same,"Anaemia, all grades",Safety assessments; [10],7 (21.9) n (%)
same,"Asthenia, Grade 3/4",Safety assessments; [10],2 (6.3) n (%)
same,"Asthenia, all grades",Safety assessments; [10],14 (43.8) n (%)
same,"Back pain, Grade 3/4",Safety assessments; [10],1 (3.1) n (%)
same,"Back pain, all grades",Safety assessments; [10],6 (18.8) n (%)
same,"Blood albumin decreased, Grade 3/4",Safety assessments; [10],1 (3.1) n (%)
same,"Blood albumin decreased, all grades",Safety assessments; [10],2 (6.3) n (%)
same,"Candida infection, Grade 3/4",Safety assessments; [10],0 n (%)
same,"Candida infection, all grades",Safety assessments; [10],2 (6.3) n (%)
same,"Constipation, Grade 3/4",Safety assessments; [10],0 n (%)
same,"Constipation, all grades",Safety assessments; [10],13 (40.6) n (%)
same,"Cough, Grade 3/4",Safety assessments; [10],0 n (%)
same,"Cough, all grades",Safety assessments; [10],5 (15.6) n (%)
same,"Decreased appetite, Grade 3/4",Safety assessments; [10],1 (3.1) n (%)
same,"Decreased appetite, all grades",Safety assessments; [10],7 (21.9) n (%)
same,"Depression, Grade 3/4",Safety assessments; [10],0 n (%)
same,"Depression, all grades",Safety assessments; [10],2 (6.3) n (%)
same,"Diarrhoea, Grade 3/4",Safety assessments; [10],1 (3.1) n (%)
same,"Diarrhoea, all grades",Safety assessments; [10],6 (18.8) n (%)
same,"Dyspepsia, Grade 3/4",Safety assessments; [10],0 n (%)
same,"Dyspepsia, all grades",Safety assessments; [10],7 (21.9) n (%)
same,"Dyspnoea, Grade 3/4",Safety assessments; [10],2 (6.3) n (%)
same,"Dyspnoea, all grades",Safety assessments; [10],6 (18.8) n (%)
same,"Fatigue, Grade 3/4",Safety assessments; [10],0 n (%)
same,"Fatigue, all grades",Safety assessments; [10],4 (12.5) n (%)
same,"Headache, Grade 3/4",Safety assessments; [10],0 n (%)
same,"Headache, all grades",Safety assessments; [10],2 (6.3) n (%)
same,"Hypotension, Grade 3/4",Safety assessments; [10],1 (3.1) n (%)
same,"Hypotension, all grades",Safety assessments; [10],2 (6.3) n (%)
same,"Increased blood bilirubin, Grade 3/4",Safety assessments; [10],1 (3.1) n (%)
same,"Increased blood bilirubin, all grades",Safety assessments; [10],5 (15.6) n (%)
same,"Lymphocyte count decreased, Grade 3/4",Safety assessments; [10],1 (3.1) n (%)
same,"Lymphocyte count decreased, all grades",Safety assessments; [10],2 (6.3) n (%)
same,"Nausea, Grade 3/4",Safety assessments; [10],2 (6.3) n (%)
same,"Nausea, all grades",Safety assessments; [10],18 (56.3) n (%)
same,"Oedema peripheral, Grade 3/4",Safety assessments; [10],0 n (%)
same,"Oedema peripheral, all grades",Safety assessments; [10],9 (28.1) n (%)
same,"Pulmonary embolism, Grade 3/4",Safety assessments; [10],3 (9.4) n (%)
same,"Pulmonary embolism, all grades",Safety assessments; [10],3 (9.4) n (%)
same,"Pyrexia, Grade 3/4",Safety assessments; [10],1 (3.1) n (%)
same,"Pyrexia, all grades",Safety assessments; [10],8 (25.0) n (%)
same,"Rash, Grade 3/4",Safety assessments; [10],0 n (%)
same,"Rash, all grades",Safety assessments; [10],2 (6.3) n (%)
same,"Respiratory tract infection, Grade 3/4",Safety assessments; [10],1 (3.1) n (%)
same,"Respiratory tract infection, all grades",Safety assessments; [10],5 (15.6) n (%)
same,"Total adverse events, Grade 3/4",Safety assessments; [10],18 (56.3) n (%)
same,"Total adverse events, all grades",Safety assessments; [10],32 (100) n (%)
same,"Urinary tract infection, Grade 3/4",Safety assessments; [10],0 n (%)
same,"Urinary tract infection, all grades",Safety assessments; [10],3 (9.4) n (%)
same,"Vertigo, Grade 3/4",Safety assessments; [10],0 n (%)
same,"Vertigo, all grades",Safety assessments; [10],2 (6.3) n (%)
same,"Vitamin K decreased, Grade 3/4",Safety assessments; [10],1 (3.1) n (%)
same,"Vitamin K decreased, all grades",Safety assessments; [10],3 (9.4) n (%)
same,"Vomiting, Grade 3/4",Safety assessments; [10],2 (6.3) n (%)
same,"Vomiting, all grades",Safety assessments; [10],13 (40.6) n (%)
same,"Weight decreased, Grade 3/4",Safety assessments; [10],0 n (%)
same,"Weight decreased, all grades",Safety assessments; [10],2 (6.3) n (%)
same,"anaemia, Grade 3/4, patients",Safety assessments; [10],9.4%
same,"anaemia, all grades, patients",Safety assessments; [10],21.9%
same,"asthenia, Grade 3/4, patients",Safety assessments; [10],6.3%
same,"asthenia, all grades, patients",Safety assessments; [10],43.8%
same,"constipation, all grades, patients",Safety assessments; [10],40.6%
same,"decreased appetite, all grades, patients",Safety assessments; [10],21.9%
same,"dyspepsia, all grades, patients",Safety assessments; [10],21.9%
same,"dyspnoea, Grade 3/4, patients",Safety assessments; [10],6.3%
same,"nausea, Grade 3/4, patients",Safety assessments; [10],6.3%
same,"nausea, all grades, patients",Safety assessments; [10],56.3%
same,patients with Grade 3/4 AEs,Safety assessments; [10],56.3%
same,patients with Grade 3/4 SAEs,Safety assessments; [10],40.6%
same,patients with SAEs of any grade,Safety assessments; [10],53.1%
same,"peripheral oedema, all grades, patients",Safety assessments; [10],28.1%
same,"pulmonary embolism, Grade 3/4, patients",Safety assessments; [10],9.4%
same,"pyrexia, all grades, patients",Safety assessments; [10],25%
same,"vomiting, Grade 3/4, patients",Safety assessments; [10],6.3%
same,"vomiting, all grades, patients",Safety assessments; [10],40.6%
same,enrolled patients who experienced at least 1 AE,"Safety assessments; regardless of study drug relationship, 32 enrolled",32 patients
same,serum creatinine change,"Safety assessments; some subjects, none clinically relevant or reported as AE",low‐grade creatinine increase
same,estimated maximum luminal concentration in the gut,[5],approximately 3880 μM
same,Ki,OATP1B3,5.2 µM
same,IC50,[6]; read-out: IC50 for inhibition of BCRP,16.4 µM
same,Ki,"[6]; read-out: Ki for BCRP, ref data on file",8.2 µM
same,Best overall response: Progressive disease (PD),[7]; all patients n = 32,17 (53.1) n (%)
same,Best overall response: Unknown,[7]; all patients n = 32,7 (21.9) n (%)
same,complete response (CR) or partial response (PR),[7]; all patients n = 32,No patient
same,disease control rate (CR + PR + SD),[7]; in vivo,25%
same,patients with PD as best overall response,[7]; in vivo,53.1%
same,patients with stable disease as best overall response,[7]; in vivo,25%
same,patients with unknown response,[7]; in vivo,21.9%
same,cystatin C level following capmatinib treatment,[8],No change
C[C@H]1O[C@@H](O[C@H]2[C@@H](O)C[C@H](O[C@H]3[C@@H](O)C[C@H](O[C@H]4CC[C@@]5(C)[C@H](CC[C@@H]6[C@@H]5C[C@@H](O)[C@]5(C)[C@@H](C7=CC(=O)OC7)CC[C@]65O)C4)O[C@@H]3C)O[C@@H]2C)C[C@H](O)[C@@H]1O [digoxin],T1/2,[3]; healthy subjects with normal renal function,36 to 48 h
same,time of peak serum concentrations,[3]; oral administration,1 to 3 h
same,increase of AUCinf on coadministration of capmatinib,[9]; compared to probe drug alone,47%
same,increase of AUClast on coadministration of capmatinib,[9]; compared to probe drug alone,63%
same,increase of Cmax on coadministration of capmatinib,[9]; compared to probe drug alone,74%
same,AUC(0-inf),[9]; [11],32.9 ng·h/mL
same,AUC(0-inf),[9]; [12],22.4 ng·h/mL
same,AUC(0-t),[9]; [11],23.8 ng·h/mL
same,AUC(0-t),[9]; [12],14.6 ng·h/mL
same,AUC(0-t),"[9]; human, in vivo, geo‐mean (geo‐CV%), probe drug + capmatinib 400 mg twice daily, Day 22, plasma",23.8 ng·h/mL
same,AUC(0-t),[9]; [13],14.6 ng·h/mL
same,Cmax,[9]; [12],1.12 ng/mL
same,Cmax,[9]; [13],1.12 ng/mL
same,half-life,"[9]; human, in vivo, probe drug + capmatinib 400 mg twice daily, Day 22",61.4 h
same,half-life,"[9]; human, in vivo, probe drug alone, Day 1",47 h
same,Tmax,"[9]; human, in vivo, Tmax, median (min, max), probe drug alone, Day 1",1.07 h

# — publication PMC8359310 (British Journal of Clinical Pharmacology, 2020)
